Target: T1, Mitogen-activated protein kinase kinase kinase 5 (Homo sapiens, UniProt Q99683)
T1 sequence (Q99683 whole entry): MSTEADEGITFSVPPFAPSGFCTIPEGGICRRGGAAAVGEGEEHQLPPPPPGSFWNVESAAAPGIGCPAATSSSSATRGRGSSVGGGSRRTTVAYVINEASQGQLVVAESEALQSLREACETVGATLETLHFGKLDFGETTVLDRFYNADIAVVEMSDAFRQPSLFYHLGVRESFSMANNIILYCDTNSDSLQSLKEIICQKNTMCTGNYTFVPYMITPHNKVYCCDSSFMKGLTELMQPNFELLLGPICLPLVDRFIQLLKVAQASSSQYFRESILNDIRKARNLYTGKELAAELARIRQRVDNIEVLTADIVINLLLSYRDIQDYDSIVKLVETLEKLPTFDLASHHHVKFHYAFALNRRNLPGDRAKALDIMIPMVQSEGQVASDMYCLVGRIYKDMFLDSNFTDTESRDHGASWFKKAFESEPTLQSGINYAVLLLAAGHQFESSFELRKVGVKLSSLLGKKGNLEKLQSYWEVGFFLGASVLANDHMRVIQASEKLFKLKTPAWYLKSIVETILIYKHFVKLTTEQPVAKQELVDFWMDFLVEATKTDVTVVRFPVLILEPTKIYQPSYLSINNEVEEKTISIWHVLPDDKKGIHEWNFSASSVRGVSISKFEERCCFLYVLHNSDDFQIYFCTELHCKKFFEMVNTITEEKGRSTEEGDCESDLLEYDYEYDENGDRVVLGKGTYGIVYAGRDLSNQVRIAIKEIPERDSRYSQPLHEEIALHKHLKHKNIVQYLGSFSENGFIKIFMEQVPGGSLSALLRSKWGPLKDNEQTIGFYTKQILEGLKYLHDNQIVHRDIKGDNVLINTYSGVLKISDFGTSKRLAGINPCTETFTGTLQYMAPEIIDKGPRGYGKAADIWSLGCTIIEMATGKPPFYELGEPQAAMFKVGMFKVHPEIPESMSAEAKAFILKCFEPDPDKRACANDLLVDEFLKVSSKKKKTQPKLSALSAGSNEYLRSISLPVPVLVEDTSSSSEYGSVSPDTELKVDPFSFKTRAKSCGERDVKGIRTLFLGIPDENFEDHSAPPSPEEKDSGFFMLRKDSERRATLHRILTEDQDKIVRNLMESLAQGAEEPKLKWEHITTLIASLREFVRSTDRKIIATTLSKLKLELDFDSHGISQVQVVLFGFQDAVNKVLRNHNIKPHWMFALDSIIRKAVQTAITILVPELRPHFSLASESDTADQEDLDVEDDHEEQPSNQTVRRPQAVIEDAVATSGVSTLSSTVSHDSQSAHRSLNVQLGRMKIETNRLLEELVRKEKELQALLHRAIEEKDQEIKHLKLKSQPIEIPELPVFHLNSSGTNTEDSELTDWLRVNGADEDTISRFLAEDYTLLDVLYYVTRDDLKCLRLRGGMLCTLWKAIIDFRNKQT
Assay: Inhibition of N-terminal GST-tagged recombinant human full length ASK1 expressed in baculovirus-infected Sf21 cells using STK-Substrate-3 biotin as substrate in presence of ATP measured after 2 hrs by HTRF assay
Outline: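 HTRF assay with full-length recombinant human ASK1 at final 2 nM, in buffer containing 5 mM MgCl₂ and 1 mM DTT, 2% DMSO. Reaction run with STK-Substrate 3-biotin (final 2 µM) and ATP for 2 h at rt. STK S3 antibody-Eu then added and incubated a further 1 h. Read at 340 nm excitation and 665 nm emission. IC50 reported as mean ± SD from two independent experiments.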

Row | SMILES | IC50 [nM]
1 | CCOC(C)n1cc(-c2ccc3cc(C(=O)Nc4cccc(-c5nncn5C(C)C)n4)[nH]c3c2)cn1 (stereo not drawn) | 91.1
2 | CC(C)n1cnnc1-c1cccc(NC(=O)c2cc3cc(-c4cn[nH]c4)ccc3[nH]2)n1 | 31.6
3 | C[C@H](CO)n1cnnc1-c1cccc(NC(=O)c2cc3ccccc3[nH]2)n1 | 65.5
4 | CC(C)n1cnnc1-c1cccc(NC(=O)c2cc3cccc(Cl)c3[nH]2)n1 | 89.6
5 | CC(C)n1cnnc1-c1cccc(NC(=O)c2cc3cccc(-c4cn[nH]c4)c3[nH]2)n1 | 38.9
6 | COc1ccc2cc(C(=O)Nc3cccc(-c4nncn4C(C)C)n3)[nH]c2c1 | 54.3
7 | CC(C)n1cnnc1-c1cccc(NC(=O)c2cc3ccc(-c4cnn(C5CCOCC5)c4)cc3[nH]2)n1 | 73.7
8 | CC(C)n1cnnc1-c1cccc(NC(=O)c2cc3cccnc3[nH]2)n1 | 125
9 | CC(C)n1cnnc1-c1cccc(NC(=O)c2cc3cccc(-c4ccncc4)c3[nH]2)n1 | 23.1
10 | Cc1c(C(=O)Nc2cccc(-n3cnnn3)c2)oc2ccccc12 | 16700
11 | CC(=O)Nc1cccc2cc(C(=O)Nc3cccc(-c4nncn4C(C)C)n3)[nH]c12 | 240
12 | CC(C)n1cnnc1-c1cccc(NC(=O)c2cc3ccc(-c4cn[nH]c4)cc3[nH]2)n1 | 37.5
13 | CC(C)n1cnnc1-c1cccc(NC(=O)c2cc3ccc(-c4cccnc4)cc3[nH]2)n1 | 68.5

Next, values leading:

Row | IC50 [nM] | SMILES
14 | 41.4 | CC(C)n1cnnc1-c1cccc(NC(=O)c2cc3ccccc3[nH]2)n1
15 | 743 | CC(C)n1cnnc1-c1cccc(NC(=O)c2cc3ccccc3n2C)n1
16 | 88.2 | Cc1c(C(=O)Nc2cccc(-c3nncn3C(C)C)n2)[nH]c2ccccc12
17 | 19.6 | CC(C)n1cnnc1-c1cccc(NC(=O)c2cc3c(-c4cnn(C)c4)cccc3[nH]2)n1
18 | 1110 | Cc1c(C(=O)Nc2cccc(-c3nncn3C(C)C)n2)oc2ccccc12
19 | 506 | CC(C)n1cnnc1-c1cccc(NC(=O)c2nc3ccccc3s2)n1
20 | 143 | CC(C)n1cnnc1-c1cccc(NC(=O)c2[nH]c3ccccc3c2-c2ccoc2)n1
21 | 153 | CC(C)n1cnnc1-c1cccc(NC(=O)c2cc3cccc(-c4ccsc4)c3[nH]2)n1
22 | 152 | CC(C)n1cnnc1-c1cccc(NC(=O)c2cc3ccccc3o2)n1

Target: T1, Mitogen-activated protein kinase kinase kinase 5
Assay: Inhibition of ASK1 (unknown origin)

Row | SMILES | IC50 [nM]
23 | Cc1cc(F)c(C(=O)Nc2cccc(-c3nncn3[C@@H](C)C(F)(F)F)n2)cc1-n1cnc(C2CC2)c1 | 4.3

From ChEMBL document CHEMBL4819011, “Structure-based discovery of 1H-indole-2-carboxamide derivatives as potent ASK1 inhibitors for potential treatment of ulcerative colitis” (Eur J Med Chem, 2021)
